Compound activity (PubChem BioAssay)
Sampled rows, rich in hits. Any-hit rate of the full collection: about 4.9%.
STAT1 inh = reduces IFN-gamma driven STAT1 reporter signal. NIH 3T3 STAT1-luciferase reporter, luminescence. inhibition, % at 5.5 µM. 200,000 tested, 0.35% active;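 active means inhibition above a set limit, the mean inhibition across all tested compounds plus 3 SD, cut at about 34% in these data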;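 further: 0% = IFN-gamma with DMSO and 100% = IFN-gamma with 300 µM nifuroxazide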
STAT3 activator = increases IL-6 driven STAT3 reporter signal; U3A cells, IL-6 STAT3-luciferase reporter, luminescence; 100% = signal with IL-6 EC80 alone; activation (% of control), % at 5.6 µM; 190,000 tested, 0.91% active; AID 871;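 active means activation above the screen-wide mean of compound activation plus 3 SD, cut at about 130% in these data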;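 further: 0% = background luminescence of wells with medium and substrate only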
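Material: human U3A cells carrying STAT3-luciferase construct. Measured by: reporter luminescence signal. Timing: compound 1 h, then IL-6 6 h at 37 °C.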
STAT3 inh-1 = reduces IL-6 driven STAT3 reporter signal; inhibition, % at 5.5 µM; U3A cells, IL-6 STAT3-luciferase reporter, luminescence; host cell line lacks STAT1; AID 862; 190,000 tested, 0.89% active;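 active means inhibition above the mean inhibition across all screened compounds plus 3 SD, cut at about 44% in these data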;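 further: 0% = DMSO only wells and 100% = 100 µM nifuroxazide control wells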
FLuc inh counter = counter-screen for luciferase assay inhibitors: firefly luciferase inhibition; ATPLite firefly luciferase biochemical luminescence, 10 min; inhibition, % at 10 µM; 200,000 tested, 1.5% active; AID 1006;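 active means inhibition above about 50% when tested at 10 µM, limit read from the data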
Target sequence (P08659 whole entry, looked up): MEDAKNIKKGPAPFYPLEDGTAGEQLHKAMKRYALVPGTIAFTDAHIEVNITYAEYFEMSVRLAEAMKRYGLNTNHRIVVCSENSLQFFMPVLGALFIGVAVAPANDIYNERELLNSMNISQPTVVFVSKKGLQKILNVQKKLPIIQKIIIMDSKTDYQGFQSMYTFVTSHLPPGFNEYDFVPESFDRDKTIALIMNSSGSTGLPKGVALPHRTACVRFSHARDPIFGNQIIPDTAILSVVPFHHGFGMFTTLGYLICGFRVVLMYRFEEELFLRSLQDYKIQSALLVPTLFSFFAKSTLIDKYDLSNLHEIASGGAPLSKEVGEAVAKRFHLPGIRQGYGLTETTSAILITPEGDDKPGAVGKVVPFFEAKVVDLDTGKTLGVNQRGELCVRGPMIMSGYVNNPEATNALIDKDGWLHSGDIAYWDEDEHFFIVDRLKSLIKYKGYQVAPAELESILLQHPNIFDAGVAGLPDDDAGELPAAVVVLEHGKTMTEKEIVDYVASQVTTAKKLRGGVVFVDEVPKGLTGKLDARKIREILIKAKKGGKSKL
FLuc act counter = affects firefly luciferase, flagging false hits in luciferase stimulation screens; activation factor at 10 µM; ATPlite luciferase biochemical, luminescence, 10 min; 0 = ATP-free wells, 1 = DMSO control; 200,000 tested, under 10 active; P08659;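 active means luciferase activation factor, scaled between plate controls, of at least 2 with compound at 10 µM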
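System: Luciferase/luciferin detection reagent, cell-free biochemical luciferase assay | Medium: PBS buffer for ATP | Dosing: Test compounds dosed from 2 mM stocks in 100% DMSO | Timing: 10 min at ambient temperature | Signal: Luminescence measurement of luciferase light output | Evaluation: Luciferase activation, seen as luminescence increase over controls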
STAT1 activator = activators of IFN-gamma induced STAT1 signaling; NIH 3T3 STAT1-luciferase reporter, luminescence; 100% = IFN-gamma alone, no compound; activation (% of control), % at 5.5 µM; 200,000 tested, 2.6% active; AID 932;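 active means activation above the screen-wide mean activation plus 3 SD, cut at about 130% in these data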;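 further: raw ratio to IFN-gamma control signal so 100% means no change and 0% no light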
STAT3 inh-2 = STAT3 inhibition, confirmation assay; AID 1265; shares compounds with STAT3 inh-1; U3A cells, IL-6 STAT3 luciferase reporter, luminescence; cell line lacks STAT1; inhibition, % at 5.7 µM; 1,200 tested, 45% active;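 active means inhibition above the hit cutoff computed for the primary STAT3 screen, cut at about 44% in these data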;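 further: 0% = IL-6 plus DMSO and 100% = IL-6 plus nifuroxazide control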
NFkB inh STAT3ct = inhibits NF-kappaB, counter-screen to STAT3 inhibitors. HEK293T NF-kB luciferase reporter, TNF-alpha induced. shares compounds with STAT3 inh-1. inhibition, % at 5.7 µM. 1,200 tested, 36% active. AID 1308;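 active means inhibition above the mean of solvent-only control wells plus 3 SD, cutoff set per campaign, cut at about 13% in these data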;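 further: 0% = TNF-alpha with DMSO and 100% = TNF-alpha with MG high control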
STAT1 inh 2 = inhibits STAT1, counter-screen to STAT3 inhibitors; shares compounds with STAT3 inh-1; NIH 3T3 STAT1-luciferase reporter, IFN-gamma induced, luminescence; inhibition, % at 5.7 µM; 1,200 tested, 27% active; AID 1317;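 active means inhibition above the mean plus 3 SD of solvent-only control wells, limit set per screening run, cut at about 16% in these data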;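 further: 0% = DMSO with IFN-gamma and 100% = nifuroxazide control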
The depositor's hits bear a star; . = not tested or not shown.

SMILES	STAT1 inh	STAT3 activator	STAT3 inh-1	FLuc inh counter	FLuc act counter	STAT1 activator	STAT3 inh-2	NFkB inh STAT3ct	STAT1 inh 2
CCSC1=NCCN1S(=O)(=O)c1ccc(NC(C)=O)cc1	2.5	96.1	8.2	-7.2	1.1	96.6	.	.	.
O=C(O)[C@@H]1CCCC[C@@H]1C(=O)N1CCc2ccccc2C1CN1C(=O)c2ccccc2C1=O (stereo not given in full)	23.9	54.4	58.6*	-5.1	1.1	78.1	52.8*	19.3*	22.5*
CSc1ccccc1NC(=O)CN(C)Cc1cc(=O)n2ccsc2n1	6.8	102.9	0.0	-7.0	1.1	92.6	.	.	.
O=C(Nc1cccnc1)c1cccs1	1.0	94.7	9.7	-1.4	1	99.1	.	.	.
COc1ccc(CNc2cc(C)nc3ncnn23)c(OC)c1	13.1	44.6	67.0*	-4.0	1	88.0	52.1*	16.7*	17.4*
Cc1csc(NC(=O)c2cc3c(s2)CCC3)n1	-19.5	45.6	69.9*	79.1*	0.2	117.7	38.3	-26.9	-106.7
C=CCN(c1ccccc1Cl)S(=O)(=O)c1cccc(C(=O)NCCc2ccc(OC)cc2)c1	11.7	101.8	-2.0	-4.1	1	89.8	.	.	.
COc1cc(NC(=O)c2cc3c(C)nc4ccccc4c3o2)cc(OC)c1OC	1.9	84.6	23.6	-9.5	1.1	98.2	.	.	.
C=CCn1c(SCC(=O)Nc2ccc(N(C)C)cc2)nnc1-c1cccc(C)c1	-7.1	110.4	-7.3	-3.4	1	106.5	.	.	.
Cc1ccc2nc(-c3cccc(N)c3)oc2c1	20.0	56.9	55.0*	93.0*	0.1	81.5	17.2	-10.2	-109.8
CC1(C)CN(c2ccsc2C(=O)O)C1=O	-3.1	110.7	-7.9	-2.8	1	99.8	.	.	.
COCCN(C(=O)CSc1ncc(C(F)(F)F)cc1Cl)c1c(N)n(Cc2ccccc2)c(=O)[nH]c1=O	-0.1	106.8	-2.7	-4.8	1	101.7	.	.	.
Cc1cccc(N=Nc2c(C)nn(-c3ccccc3)c2N)c1C	10.3	85.8	17.3	-3.7	1	91.0	.	.	.
COCC1CCN(C(=O)c2cc(COc3ccc4ncccc4c3)on2)CC1	29.6	54.9	55.3*	-7.1	1.1	71.9	52.8*	21.7*	23.0*
CCC(=O)N1CCCc2cc(S(=O)(=O)N3CCN(c4ccccc4F)CC3)ccc21	21.5	61.9	52.6*	-8.0	1.1	80.5	35.6	11.0	12.5
CS(=O)(=O)N1CCc2cc(S(=O)(=O)Nc3ccc4c(c3)OCCO4)ccc21	27.2	63.9	46.0*	-7.3	1.1	74.9	36.3	1.8	20.8*
COc1ccc(C)cc1-n1nnnc1SCn1nnc2ccccc2c1=O	25.3	59.0	53.7*	-9.2	1.1	76.9	43.7*	7.0	15.9
COc1ccc2nc(NC(=O)C3CCCO3)sc2c1 (stereo not given)	-56.3	80.9	30.9	33.1	0.7	150.3*	.	.	.
C/C(CC(C)C)=N\Nc1ccc(S(N)(=O)=O)cc1[N+](=O)[O-]	3.5	102.5	5.9	-2.1	1	95.0	.	.	.
N#CC1=C(S)N(c2ccccc2)C(c2ccc(-c3ccccc3Cl)o2)NC1=O (stereo not given)	-0.5	98.9	2.1	-2.8	1	100.4	.	.	.
CCOc1ccc(C(=O)Nc2cccc(C)n2)cc1	-12.5	55.6	57.0*	79.0*	0.2	112.3	17.5	-12.1	-71.3
CCOc1cc(C2Nc3ccccc3C(=O)N2c2ccccc2)ccc1O (stereo not given)	-3.1	104.0	-1.0	-6.3	1.1	102.8	.	.	.
Oc1ccc(/C=N/Nc2nc(N3CCCC3)nc(N3CCCC3)n2)cc1O	-36.0	100.4	4.0	-1.5	1	131.5*	.	.	.
CCN(C(=O)c1ccc(C(C)(C)C)cc1)c1nnc(Cn2nnc3ccccc32)s1	21.7	27.3	86.4*	-3.1	1	80.1	84.5*	30.9*	15.0
CCc1c(C)nc2ncnn2c1NCCc1ccc(OC)cc1	20.1	44.1	66.5*	-5.5	1.1	81.4	65.4*	28.1*	25.8*
SMILES	STAT1 inh	STAT3 activator	STAT3 inh-1	FLuc inh counter	FLuc act counter	STAT1 activator	STAT3 inh-2	NFkB inh STAT3ct	STAT1 inh 2
Cc1ccc(C(=O)n2c(=S)nc3ccccn32)cc1	-54.9	62.0	49.6*	96.4*	0	150.5*	13.6	-31.3	-179.6
O=C(Nc1ccc(N2CCCC2)cc1)c1cccc(F)c1	-22.8	63.2	48.2*	59.0*	0.4	121.0	-3.2	-24.3	-140.0
O=C(CNc1cc(S(=O)(=O)N2CCCC2)ccc1OCC(F)(F)F)Nc1cccc(C(F)(F)F)c1	18.0	89.4	12.5	-4.3	1	83.9	.	.	.
CC1CCN(S(=O)(=O)c2ccc3c(c2)c(=O)c(C(=O)NCc2ccccc2Cl)cn3C)CC1	6.1	99.0	9.5	-2.7	1	94.5	.	.	.
COc1ccc(C(O)c2nccc3cc(OC)c(OC)cc23)cc1OC (stereo not given)	20.3	74.5	36.7	-2.7	1	79.9	.	.	.
COCCCNC(=S)N1CCN(c2ccccc2)CC1	0.3	99.0	6.7	-3.5	1	99.4	.	.	.
CCOC(=O)Nc1cccc(NC(=O)c2ccccc2F)c1	4.9	90.8	11.3	-3.5	1	95.5	.	.	.
O=C(Nc1ccc(S(=O)(=O)N2CCOCC2)cc1)c1ccc(CN2CCc3ccccc3C2)cc1	30.5	36.1	83.2*	-6.6	1.1	72.5	87.7*	42.1*	33.1*
CCC(=O)Nc1ccc2oc(-c3cccc(C)c3)nc2c1	-3.2	50.2	63.7*	71.3*	0.3	103.0	24.8	-19.3	-109.6
c1ccc(-c2cc(-c3nn4c(-c5ccco5)nnc4s3)c3ccccc3n2)cc1	2.1	101.3	0.4	-7.2	1.1	98.0	.	.	.
O=C(C1CCC1)N1CCc2cc(S(=O)(=O)Nc3ccc4c(c3)OCCO4)ccc21	22.3	49.2	65.3*	-3.7	1	79.8	50.4*	7.6	20.6*
COc1ccc(C(=O)Nc2ccc3oc(Cc4ccc(Cl)cc4)nc3c2)cc1OC	9.4	63.0	51.2*	-6.5	1.1	91.5	44.8*	7.6	3.1
CCOc1ccc(-n2nc3c(=O)n(CCN4CCCCC4)nc(C)c3c2C)cc1	-1.6	91.8	11.1	-7.5	1.1	101.0	.	.	.
O=C(c1ccc2c(=O)n(-c3ccccc3)c(=S)[nH]c2c1)N1CCCCC1	25.5	62.5	46.7*	-3.2	1	75.7	50.6*	14.5*	24.9*
O=C(NC1=NCCS1)c1cc2ccccc2o1	4.3	50.3	63.6*	86.2*	0.1	96.0	27.3	-10.3	-72.3
O=C(CS(=O)Cc1ccccc1Cl)Nc1ccccc1Cl (stereo not given)	1.3	102.4	6.7	-6.5	1.1	99.0	.	.	.
